According to ChEMBL document CHEMBL3739281, “Identification, synthesis and pharmacological evaluation of novel anti-EV71 agents via cyclophilin A inhibition” (Bioorg Med Chem Lett, 2015):
The source made the active and inactive calls. The calls are words filed in the database; no cut-off is given here.

Columns and labels:
[1] = biological target: T1, Peptidyl-prolyl cis-trans isomerase A (Homo sapiens, UniProt P62937); assay: Inhibition of CypA (unknown origin) assessed as peptidyl-prolyl cis-trans isomerase activity using N-succinyl-Ala-Ala-Pro-Phe-p-nitroanilide as substrate by spectrophotometry
Target sequence in this assay (P62937 whole entry): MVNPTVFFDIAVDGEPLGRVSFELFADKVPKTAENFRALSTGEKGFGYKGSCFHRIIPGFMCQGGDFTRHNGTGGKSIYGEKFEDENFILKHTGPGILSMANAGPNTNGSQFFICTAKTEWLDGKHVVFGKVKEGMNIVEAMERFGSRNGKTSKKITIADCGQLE

[2] = biological target: T1, Peptidyl-prolyl cis-trans isomerase A; assay: Inhibition of CypA (unknown origin) assessed as peptidyl-prolyl cis-trans isomerase activity at 10 uM using N-succinyl-Ala-Ala-Pro-Phe-p-nitroanilide as substrate by spectrophotometry
Target sequence in this assay (P62937 whole entry, looked up): as the sequence (P62937 whole entry) above

[3] = Retention time of the compound by HPLC analysis; type: physicochemical
Enterovirus A71 [4] = assay: Antiviral activity against EV71 infected in RD cells after 24 hrs by luciferase assay; type: functional, organism-based; conditions: Enterovirus A
[5] = Cytotoxicity against human RD cells after 24 hrs by WST-1 assay; type: cell-based
[6] = Cytotoxicity against ICR mouse B spleen cells assessed as inhibition of cell proliferation after 72 hrs by MTT assay; type: cell-based
[7] = Cytotoxicity against ICR mouse T spleen cells assessed as inhibition of cell proliferation after 72 hrs by MTT assay; type: cell-based
Method in brief: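 Proliferation of T and B spleen cells, each from one mouse, run as triplicate sets per assay. IC50 is the mean ± SD of three experiments.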

Enterovirus A71 [8] = assay: Antiviral activity against EV71 infected in RD cells at 0.31 to 5 uM after 24 hrs by luciferase assay in presence of NITD008; type: functional
Enterovirus A71 [9] = assay: Antiviral activity against EV71 infected in RD cells at 0.08 uM after 24 hrs by luciferase assay in presence of NK-1.8K; type: functional, organism-based
Enterovirus A71 [10] = assay: Antiviral activity against EV71 infected in RD cells assessed as decrease in viral protein1 level by western blot analysis; type: functional, organism-based
Method in brief: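 EV71 VP1 protein detected by western blot in a dose series of 5, 1, 0.2 and 0.04 μM. NITD008 at 5 μM serves as positive control.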

Enterovirus A71 [11] = assay: Potency index, Ratio of EC50 for cyclosporin A to EC50 for compound for antiviral activity against EV71; type: functional
Enterovirus A71 [12] = assay: Antiviral activity against EV71 infected in RD cells assessed as decrease in viral RNA level at 5 uM after qRT-PCR analysis; type: functional; conditions: Enterovirus A, read-out: INH
Method in brief: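 Cells are infected with wild-type or S243P mutant EV71 and treated at 5 μM. Viral RNA is reported as a percentage of untreated control cells, with GAPDH mRNA as internal control. Each point is the average of three replicates.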

Enterovirus A71 [13] = assay: Antiviral activity against EV71 infected in RD cells at 0.31 to 5 uM after 24 hrs by luciferase assay in presence of NK-1.8K; type: functional
Enterovirus A71 [14] = assay: Antiviral activity against EV71 infected in RD cells at 0.08 uM after 24 hrs by luciferase assay in presence of NITD008; type: functional, organism-based
Enterovirus A71 [15] = assay: Antiviral activity against EV71; type: functional, organism-based; conditions: Enterovirus A

Row | Compound | IC50 ([1]; read-out: IC50) | inhibition [2] | Retention_time [3] | EC50 (Enterovirus A71 [4]) | CC50 at 24 h [5] | also measured
1 | O=C(Cc1ccccc1F)NC(=O)NC1c2ccccc2-c2ccccc21 | 10 µM | 16.9% | 6.05 min | > 10 µM | > 50 µM | –
2 | O=C(NC(=O)c1c(O)cccc1O)NC1c2ccccc2-c2cccc(F)c21 (centres undefined) | 0.94 µM | – | 4.7 min | 1.13 µM | > 25 µM | –
3 | O=C(NC(=O)c1ccccc1F)NC1c2ccccc2-c2ccccc21 | – | – | – | 1.07 µM | > 20 µM | IC50 [6]: > 100 µM; IC50 [7]: > 100 µM
4 | O=C(NC(=O)c1c(O)cccc1O)NC1c2ccccc2-c2ccccc21 | – | – | – | 3.36 µM | > 20 µM | IC50 [6]: 51.9 µM; IC50 [7]: 33 µM
5 | O=C(NC(=O)c1c(O)cccc1O)NC1c2ccccc2-c2cc(F)ccc21 (centres undefined) | 2.76 µM | – | 8.07 min | 0.37 µM | > 25 µM | %max (Enterovirus A71 [8]): 20%; Activity (Enterovirus A71 [9]): inactive; inhibition (Enterovirus A71 [10]): Dose-dependent effect; Ratio EC50 (Enterovirus A71 [11]): 9.9; inhibition at 5 µM (Enterovirus A71 [12]): 3%; %max (Enterovirus A71 [13]): 20%; Activity (Enterovirus A71 [14]): inactive
6 | O=C(NC(=O)c1c(O)cccc1O)NC1c2ccc(F)cc2-c2ccc(F)cc21 (centres undefined) | 10.3 µM | – | 4.94 min | 1.08 µM | > 25 µM | –
7 | Cc1ccc2c(c1)-c1ccccc1C2NC(=O)NC(=O)c1ccccc1F (centres undefined) | 10 µM | 28.7% | 8.84 min | 0.92 µM | > 10 µM | –
8 | O=C(NC(=O)c1c(F)cccc1F)NC1c2ccccc2-c2ccccc21 | – | – | – | 5.85 µM | > 20 µM | –
9 | C/C=C/C[C@@H](C)[C@@H](O)[C@H]1C(=O)N[C@@H](CC)C(=O)N(C)CC(=O)N(C)[C@@H](CC(C)C)C(=O)N[C@@H](C(C)C)C(=O)N(C)[C@@H](CC(C)C)C(=O)N[C@@H](C)C(=O)N[C@H](C)C(=O)N(C)[C@@H](CC(C)C)C(=O)N(C)[C@@H](CC(C)C)C(=O)N(C)[C@@H](C(C)C)C(=O)N1C [CYCLOSPORINE] | – | – | – | 3.66 µM | – | –
10 | O=C(NC(=O)c1c(O)cccc1O)NC1c2ccccc2-c2cc(Cl)ccc21 (centres undefined) | 1.22 µM | – | 4.19 min | 0.46 µM | > 25 µM | –
11 | O=C(NC(=O)c1c(O)cccc1O)NC1c2ccccc2-c2cc(C(F)(F)F)ccc21 (centres undefined) | – | 20.3% | 5.68 min | > 10 µM | > 25 µM | –
12 | O=C(NC(=O)c1c(O)cccc1O)NC1c2ccccc2C2CCCCC21 (racemic) | 10 µM | 27.6% | 5.41 min | 4.31 µM | > 25 µM | –
13 | O=C(NC(=O)c1ccccc1F)NC1c2ccccc2-c2cc(Cl)ccc21 (centres undefined) | 10.8 µM | – | 6.6 min | 3.34 µM | > 25 µM | –
14 | O=C(NCc1c(O)cccc1O)NC1c2ccccc2-c2ccccc21 | 10 µM | 9.25% | 5.37 min | > 10 µM | > 25 µM | –
15 | Cc1ccc2c(c1)-c1ccccc1C2NC(=O)NC(=O)c1c(O)cccc1O (centres undefined) | 11.6 µM | – | 4.42 min | 2.72 µM | > 25 µM | –
16 | O=C(NC(=O)c1ccccc1F)NC1c2ccccc2-c2cccc(F)c21 (centres undefined) | 10.4 µM | – | 6.02 min | 0.66 µM | > 25 µM | –
17 | O=C(NC(=O)c1ccccc1F)NC1c2ccccc2C2CCCCC21 (racemic) | 10 µM | 33.5% | 9.04 min | 5.25 µM | > 25 µM | –
18 | O=C(NC(=O)c1ccccc1F)NC1c2ccccc2-c2cc(F)ccc21 (centres undefined) | 10.3 µM | – | 6.15 min | 2.11 µM | > 10 µM | –
19 | O=C(NCc1ccccc1F)NC1c2ccccc2-c2ccccc21 | 10 µM | 17.8% | 5.57 min | > 25 µM | > 25 µM | –
20 | O=C(NC(=O)c1cc(O)cc(O)c1)NC1c2ccccc2-c2ccccc21 | – | – | 7.88 min | > 25 µM | > 25 µM | IC50 [1]: Not Active
21 | O=C(NC(=O)c1c(O)cccc1O)NC1c2ccccc2-c2cc3ccccc3cc21 (centres undefined) | 10 µM | 39.1% | 5.07 min | 1.92 µM | > 25 µM | –
22 | O=C(NC(=O)c1cc(F)ccc1O)NC1c2ccccc2-c2ccccc21 | 10 µM | 27.7% | 8.91 min | 3.78 µM | > 25 µM | –
23 | CCOC(=O)/C=C/[C@H](C[C@@H]1CCNC1=O)NC(=O)[C@@H](CC(=O)[C@@H](NC(=O)c1cc(C)on1)C(C)C)Cc1ccc(F)cc1 | – | – | – | – | – | EC50 (Enterovirus A71 [15]): 0.014 µM
24 | O=C(NC(=O)c1ccc(O)cc1O)NC1c2ccccc2-c2ccccc21 | 10 µM | 21.4% | 5.44 min | > 25 µM | > 25 µM | –
